Screens deposited in PubChem BioAssay by The Scripps Research Institute Molecular Screening Center.
CHRM1 antagonist – human CHRM1 antagonism; CHO-K1 hM1, Fluo-8 calcium fluorescence, ACh EC80 antagonist; hit rate 1.3% among 360,000; inhibition, % at 3 µM; P11229;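 active = percent inhibition above its own plate's cutoff, namely the mean of that plate's compound wells plus 3 SD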;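 also: peak over basal fluorescence ratio during 140 s after agonist addition; 0% = ACh EC80 plus DMSO and 100% = DMSO alone without agonist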
CHRM1 agonist – activates human CHRM1 receptor | P11229 | CHO-K1 hM1, Fluo-8 calcium fluorescence, agonist mode; 0% DMSO, 100% acetylcholine EC100 | activation, % at 3 µM | hit rate 0.33% among 360,000 | AID 588814;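 active = activation above the run's mean compound activation plus 3 SD, cut at about 16% in these data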;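 also: peak over basal fluorescence ratio within a 140 s kinetic read after compound addition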
CHRM1 PAM – positive allosteric modulators of human M1 muscarinic receptor; CHO-K1 hM1, Fluo-8 calcium fluorescence, ACh EC20; 0% = ACh EC20, 100% = maximal ACh; hit rate 0.088% among 360,000; activation, % at 3 µM; AID 588819; P11229; in the data active = activation above about 19%, passing the limit was not always enough
TAAR1 antagonist – antagonists of human TAAR1; Q96RJ0; CHO RD-HGA16 TAAR1, Fluo-8 calcium fluorescence, antagonist; inhibition, % at 3 µM; hit rate 1.5% among 360,000; AID 624466;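 active = inhibition above a per-plate cutoff, the mean inhibition of test compounds on that plate plus 3 SD, cut at about 49% in these data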;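 also: 0% = DMSO plus EC80 beta-PEA response and 100% = DMSO alone without agonist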
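System: RD-HGA16 CHO cells with stable hTAAR1 and Gα16 | Probe or stimulus: EC80 β-phenethylamine stimulus | Dosing: 3 µM, single point | Times: Dye loading 75 min at 37 °C, then 30 min room temperature | Measured by: Fluo-8 calcium-sensitive fluorescence | Read-out basis: % inhibition of agonist calcium response | Replicates: n of 1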
TAAR1 ag – agonists of human TAAR1; CHO RD-HGA16 TAAR1, Fluo-8 calcium fluorescence; vehicle wells 0%, saturating PEA agonist 100%; activation, % at 3 µM; hit rate 0.99% among 360,000;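 active = activation above the mean activation of all test compounds in the run plus 3 SD, cut at about 38% in these data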
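System: CHO-derived RD-HGA16 cells with stable Gα16 and human TAAR1 / Times: 17-24 h plating, Fluo-8 75 min 37 °C, 30 min RT / Technique: calcium-sensitive Fluo-8 signal, excitation 470-495, emission 515-575 nm / Measure: % activation relative to PEA EC100 response / Benchmarks: DMSO and PEA EC100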
m5-HT2A agonist – agonists of mouse serotonin 5-HT2A receptor (HTR2A) | activation, % at 7.6 µM | CHO-K1 mHTR2A beta-arrestin complementation, luminescence; percent of 30 µM serotonin response | hit rate 0.66% among 360,000 | P35363;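 active = activation above a run cutoff, the mean activation of all tested compounds plus 3 SD, cut at about 14% in these data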;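 also: 0% = plate median of compound wells and 100% = 30 µM serotonin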
Target sequence (P35363 whole entry, looked up): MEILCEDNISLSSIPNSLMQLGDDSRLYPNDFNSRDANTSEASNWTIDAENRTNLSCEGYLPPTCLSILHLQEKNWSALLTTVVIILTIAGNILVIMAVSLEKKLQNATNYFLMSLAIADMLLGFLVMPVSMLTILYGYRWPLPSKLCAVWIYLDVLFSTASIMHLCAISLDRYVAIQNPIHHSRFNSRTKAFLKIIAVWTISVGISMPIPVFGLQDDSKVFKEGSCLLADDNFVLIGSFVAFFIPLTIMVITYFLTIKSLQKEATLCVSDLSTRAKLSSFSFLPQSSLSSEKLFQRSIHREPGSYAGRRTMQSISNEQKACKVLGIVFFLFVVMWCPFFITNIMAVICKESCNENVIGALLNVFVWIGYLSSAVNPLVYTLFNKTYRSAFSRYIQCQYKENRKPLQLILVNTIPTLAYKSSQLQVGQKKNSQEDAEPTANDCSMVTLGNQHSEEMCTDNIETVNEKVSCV
OPRM1 ag – OPRM1 agonism in mouse HTR2A counterscreen. shares compounds with m5-HT2A agonist. U2OS OPRM1 beta-arrestin PathHunter, luminescence; DMSO 0%, DAMGO 9.3 µM 100%. activation, % at 9.3 µM. hit rate 5.3% among 2,300;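 active = mean activation above the mean of DMSO-only wells plus 3 SD, cut at about 0.5% in these data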
m5-HT2A ag conf – mouse HTR2A agonism confirmed; hit rate 19% among 2,300; shares compounds with m5-HT2A agonist; AID 624381; CHO-K1 PathHunter beta-arrestin recruitment, luminescence; DMSO 0%, 30 µM serotonin 100%; activation, % at 7.6 µM;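 active = mean activation across triplicates above the hit threshold derived in the original primary screen, cut at about 15% in these data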
* hit, by the source's call. A selection: hits, their analogues and other compounds. The true share with any hit is near 3.9%.

For O=C(C1CCN(S(=O)(=O)c2cnc[nH]2)CC1)N1CCN(c2ccc([N+](=O)[O-])cc2)CC1 the results were CHRM1 antagonist -11, CHRM1 agonist -4, CHRM1 PAM 9, TAAR1 antagonist -10, TAAR1 ag 0 and m5-HT2A agonist 6.
For CCOc1ccc(CCNC(=O)COC(=O)c2cc(OC)c(OC)cc2[N+](=O)[O-])cc1OCC the results were CHRM1 antagonist -14, CHRM1 agonist 2, CHRM1 PAM 16, TAAR1 antagonist -6, TAAR1 ag 0 and m5-HT2A agonist -14.
`O=C(CN1c2cccc3cccc(c23)S1(=O)=O)Nc1ccccc1F` gave CHRM1 antagonist 0, CHRM1 agonist 0, CHRM1 PAM 5, TAAR1 antagonist -1, TAAR1 ag 0 and m5-HT2A agonist -9.
`Cc1ccc(SCC(=O)NC(=O)NC(C)C)c(C)c1` gave CHRM1 antagonist -19, CHRM1 agonist -7, CHRM1 PAM 8, TAAR1 antagonist -26, TAAR1 ag -1, m5-HT2A agonist 16*, OPRM1 ag 0 and m5-HT2A ag conf 5.
Cc1cc(C)n(CCN(C)C(=O)C2CCC(=O)N(CCc3cccc(F)c3)C2)n1 (stereo unspecified) was read as CHRM1 antagonist -3, CHRM1 agonist -3, CHRM1 PAM 4, TAAR1 antagonist -4, TAAR1 ag 0, m5-HT2A agonist 15*, OPRM1 ag 0 and m5-HT2A ag conf -3.
Screening O=[N+]([O-])c1c(Nc2ccccc2)ccc2nonc12 returned CHRM1 antagonist -9, CHRM1 agonist -3, CHRM1 PAM 7, TAAR1 antagonist -20, TAAR1 ag 0, m5-HT2A agonist 23*, OPRM1 ag 0 and m5-HT2A ag conf -4.
`CCCc1cc(=O)[nH]c(SCC(=O)N2c3ccccc3CC2C)n1` (stereo unspecified) gave CHRM1 antagonist 1, CHRM1 agonist 1, CHRM1 PAM 2, TAAR1 antagonist -13, TAAR1 ag 0, m5-HT2A agonist 14*, OPRM1 ag 0 and m5-HT2A ag conf -4.
CC(C)(C)c1ccc(S(=O)(=O)NC(=O)C2(C)CCN2C(=O)C2(c3ccccc3)CC2)cc1 (stereo unspecified) was read as CHRM1 antagonist -15, CHRM1 agonist -1, CHRM1 PAM 9, TAAR1 antagonist -18, TAAR1 ag 15, m5-HT2A agonist 18*, OPRM1 ag -1 and m5-HT2A ag conf -2.
`Fc1ccccc1-c1nc(NCC2CC2)nc2ccsc12` gave CHRM1 antagonist 2, CHRM1 agonist -9, CHRM1 PAM -6, TAAR1 antagonist 41, TAAR1 ag 4 and m5-HT2A agonist -1.
For O=C(OC(C(=O)NCc1ccco1)c1ccc(Cl)cc1)c1cccs1 (stereo unspecified) the results were CHRM1 antagonist 6, CHRM1 agonist -5, CHRM1 PAM -2, TAAR1 antagonist -8, TAAR1 ag -1 and m5-HT2A agonist -6.
For CCOc1ccc(N2CC(C(=O)NCCc3c[nH]c4ccc(OC)cc34)CC2=O)cc1 (stereo unspecified) the results were CHRM1 antagonist 7, CHRM1 agonist -3, CHRM1 PAM -1, TAAR1 antagonist 5, TAAR1 ag 0, m5-HT2A agonist 18*, OPRM1 ag 0 and m5-HT2A ag conf 3.
c1ccc(Oc2ncnc3ccccc23)cc1 was read as CHRM1 antagonist 5, CHRM1 agonist 1, CHRM1 PAM 1, TAAR1 antagonist -7, TAAR1 ag 4, m5-HT2A agonist 16*, OPRM1 ag -1 and m5-HT2A ag conf -4.
For CCn1cc(C(=O)NCCC(=O)NCCCO)c(=O)c2cc3c(cc21)OCO3 the results were CHRM1 antagonist 15, CHRM1 agonist -6, CHRM1 PAM -5, TAAR1 antagonist -10, TAAR1 ag 0 and m5-HT2A agonist -5.
